Test results from ChEMBL document CHEMBL1131259, “Synthesis and evaluation of diphenyl phosphonate esters as inhibitors of the trypsin-like granzymes A and K and mast cell tryptase” (J Med Chem, 1998).
Activity calls are given as the source filed them. The rule behind the calls is not given here.

Assays:
[1] = target: T1, Granzyme A (Homo sapiens) (UniProt P12544); experiment: Inhibition of human granzyme A
T1 sequence (whole entry): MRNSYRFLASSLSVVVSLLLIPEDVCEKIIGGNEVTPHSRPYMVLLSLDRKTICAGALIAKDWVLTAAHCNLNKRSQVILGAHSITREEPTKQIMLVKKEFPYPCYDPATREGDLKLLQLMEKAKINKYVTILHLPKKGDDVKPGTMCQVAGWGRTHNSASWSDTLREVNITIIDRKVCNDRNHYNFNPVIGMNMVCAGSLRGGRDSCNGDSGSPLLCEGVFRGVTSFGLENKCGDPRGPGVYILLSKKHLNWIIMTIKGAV
How it was run: (§1)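 Recombinant human and rat granzyme A, incubated with inhibitor (1.0–450 μM) at 25 °C in 0.1 M Hepes, 0.01 M CaCl2, pH 7.5 (7.6% DMSO). Timed aliquots were read for residual activity on Cbz-Arg-SBzl with DTNB at 405 nm. k_obs came from ln vt/vo vs time over 5–10 points and 2–3 half-lives, two k_obs per inhibitor. DMSO controls were run.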

[2] = target: T2, Granzyme K (Rattus norvegicus) (UniProt P49864); experiment: Inhibition of rat granzyme K
T2 sequence (whole entry): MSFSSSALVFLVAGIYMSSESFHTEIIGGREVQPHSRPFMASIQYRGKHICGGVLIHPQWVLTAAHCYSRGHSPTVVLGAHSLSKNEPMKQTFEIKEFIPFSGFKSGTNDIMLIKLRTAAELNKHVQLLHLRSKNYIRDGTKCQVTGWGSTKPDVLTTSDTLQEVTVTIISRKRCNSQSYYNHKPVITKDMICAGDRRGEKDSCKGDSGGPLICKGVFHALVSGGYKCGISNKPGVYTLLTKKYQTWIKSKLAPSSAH
How it was run: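 Native rat granzyme K, purified by size-exclusion in 1 M NaCl then MonoS cation exchange. Incubated with inhibitor (1.0–450 μM) at 25 °C in 0.1 M Hepes, 0.01 M CaCl2, pH 7.5 (7.1% DMSO). Timed aliquots were read for residual activity on Cbz-Arg-SBzl with DTNB at 405 nm. k_obs came from ln vt/vo vs time, one or two per inhibitor. For no-inhibition lines, none was seen after 25 min.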

[3] = target: T3, Serine protease 1 (Bos taurus) (UniProt P00760); experiment: Inhibition of bovine trypsin
T3 sequence (whole entry): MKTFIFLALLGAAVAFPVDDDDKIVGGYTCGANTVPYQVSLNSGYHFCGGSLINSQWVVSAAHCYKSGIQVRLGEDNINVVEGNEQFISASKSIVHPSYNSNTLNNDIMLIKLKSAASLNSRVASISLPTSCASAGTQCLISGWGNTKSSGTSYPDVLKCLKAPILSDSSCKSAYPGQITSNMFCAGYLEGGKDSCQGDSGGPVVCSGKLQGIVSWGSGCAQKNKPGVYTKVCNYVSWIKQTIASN
How it was run: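 Irreversible inhibition assayed by incubation at 25 °C in 0.1 M Hepes, 0.01 M CaCl2, pH 7.5 (2% DMSO), inhibitor 1.0–450 μM. Timed aliquots were read for residual activity on Cbz-Arg-SBzl with DTNB at 410 nm. Pseudo-first-order k_obs came from ln vt/vo vs time, using 5–10 points over 2–3 half-lives, three k_obs per inhibitor. DMSO-only controls were run. For no-inhibition lines, none was seen after 25 min.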

Tryptase (Homo sapiens) [4] = target: T4, Tryptase (Homo sapiens) (UniProt Q9BZJ3+Q15661+Q9NRR2); experiment: Compound was evaluated to inhibit mast cell tryptase; No inhibition; assay type: protein assay
How it was run: (§2)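 Human lung mast cell tryptase, high-molecular-weight form, heparin-free, active sites titrated with MUGB. Incubated with inhibitor at 25 °C in 0.1 M Hepes, 10% glycerol, 10 mM heparin, pH 7.5 (7.1% DMSO). […] DMSO controls were run.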

Tryptase (Homo sapiens) [5] = target: T4, Tryptase (Homo sapiens); experiment: Inhibition of mast cell tryptase; assay type: protein assay; how it was run: as §2
[6] = target: T5, Granzyme A (Rattus norvegicus) (UniProt Q8CJF4); experiment: Inhibition of rat granzyme A.; how it was run: as §1
T5 sequence (whole entry): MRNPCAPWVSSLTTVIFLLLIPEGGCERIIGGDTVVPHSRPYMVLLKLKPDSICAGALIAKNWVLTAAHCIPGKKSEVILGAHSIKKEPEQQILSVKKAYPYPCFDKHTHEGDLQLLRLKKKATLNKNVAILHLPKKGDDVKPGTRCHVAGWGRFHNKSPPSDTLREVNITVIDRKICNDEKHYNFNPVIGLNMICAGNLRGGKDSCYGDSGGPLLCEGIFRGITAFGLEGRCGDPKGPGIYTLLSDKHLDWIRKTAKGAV

| SMILES | kobs/[I] (second-order inactivation rate constant) [1] [M⁻¹ s⁻¹] | kobs/[I] (second-order inactivation rate constant) [2] [M⁻¹ s⁻¹] | K obs / 1 [3] [M⁻¹ s⁻¹] | K obs / 1 (Tryptase (Homo sapiens) [4]) | kobs/[I] (second-order inhibition rate constant) (Tryptase (Homo sapiens) [5]) [M⁻¹ s⁻¹] | K obs / 1 [6] [M⁻¹ s⁻¹] |
| --- | --- | --- | --- | --- | --- | --- |
| N=C(N)c1ccc(C(NC(=O)[C@@H]2CCCN2C(=O)CC(c2ccccc2)c2ccccc2)P(=O)(Oc2ccccc2)Oc2ccccc2)cc1 (some centres undefined) | 250 | 1830 | 2660 | inactive |  |  |
| N=C(N)c1ccc(C(NC(=O)[C@@H]2CCCN2C(=O)OCc2ccccc2)P(=O)(Oc2ccccc2)Oc2ccccc2)cc1 (some centres undefined) | 790 | 34 | 910 |  | 1.2 |  |
| C[C@@H](O)[C@H](NC(=O)OCc1ccccc1)C(=O)NC(c1ccc(C(=N)N)cc1)P(=O)(Oc1ccccc1)Oc1ccccc1 (some centres undefined) | 2220 | 3 | 97 | inactive |  |  |
| N=C(N)c1ccc(C(NC(=O)[C@H](CCCCN)NC(=O)OCc2ccccc2)P(=O)(Oc2ccccc2)Oc2ccccc2)cc1 (some centres undefined) | 30 | 1 | 30 | inactive |  | 15 |
| C[C@H](NC(=O)[C@H]1CCCN1C(=O)OCc1ccccc1)C(=O)NC(c1ccc(C(=N)N)cc1)P(=O)(Oc1ccccc1)Oc1ccccc1 (some centres undefined) | 380 | 5 | 240 |  | 1 |  |
| N=C(N)c1ccc(C(NC(=O)[C@@H]2CCCN2C(=O)c2ccccc2Oc2ccccc2)P(=O)(Oc2ccccc2)Oc2ccccc2)cc1 (some centres undefined) | 610 | 60 | 7760 |  | 0.9 |  |
| N=C(N)c1ccc(C(NC(=O)/C=C/c2ccccc2)P(=O)(Oc2ccccc2)Oc2ccccc2)cc1 (centres undefined) | 400 | 3 | 110 |  | 0.3 | 340 |
| N=C(N)c1ccc(CC(NC(=O)OCc2ccccc2)P(=O)(Oc2ccccc2)Oc2ccccc2)cc1 (centres undefined) | 2750 | 2.1 | 24 |  | 17 |  |
| N=C(N)c1ccc(C(NC(=O)/C=C/c2cccs2)P(=O)(Oc2ccccc2)Oc2ccccc2)cc1 (centres undefined) | 740 | 4 | 300 |  | 1 | 430 |
| CC(C)(C)OC(=O)N[C@H](Cc1ccccc1)C(=O)N1CCC[C@H]1C(=O)NC(c1ccc(C(N)N)cc1)P(=O)(Oc1ccccc1)Oc1ccccc1 (some centres undefined) | 170 | 56 | 130 |  | 0.4 |  |
| NC(N)c1ccc(C(NC(=O)c2ccccc2Oc2ccccc2)P(=O)(Oc2ccccc2)Oc2ccccc2)cc1 (centres undefined) | 540 | 1 | 670 |  | 0.4 | 340 |
| C[C@H](NC(=O)[C@@H](CC(=O)O)NC(=O)OCc1ccccc1)C(=O)NC(c1ccc(C(=N)N)cc1)P(=O)(Oc1ccccc1)Oc1ccccc1 (some centres undefined) | 240 | 6 | 2550 |  | 0.7 |  |
| CC(C)[C@H](NC(=O)OCc1ccccc1)C(=O)NC(c1ccc(C(=N)N)cc1)P(=O)(Oc1ccccc1)Oc1ccccc1 (some centres undefined) | 6.7 | 0.7 | 41 |  | 21.2 |  |
| C[C@H](NC(=O)[C@@H](Cc1ccccc1)NC(=O)OCc1ccccc1)C(=O)NC(c1ccc(C(N)N)cc1)P(=O)(Oc1ccccc1)Oc1ccccc1 (some centres undefined) | 1770 | 4.2 | 3010 |  | 4 |  |
| N=C(N)c1ccc(C(NC(=O)[C@@H]2CCCN2C(=O)CCc2ccccc2)P(=O)(Oc2ccccc2)Oc2ccccc2)cc1 (some centres undefined) | 1510 | 50 | 1520 |  | 0.4 |  |
| NCCCCC(NC(=O)OCc1ccccc1)P(=O)(Oc1ccccc1)Oc1ccccc1 (centres undefined) | 1210 | 23 | 6240 |  | 89 |  |
| NC(N)c1ccc(C(NC(=O)[C@@H]2CCCN2C(=O)CNS(=O)(=O)Cc2ccccc2)P(=O)(Oc2ccccc2)Oc2ccccc2)cc1 (some centres undefined) | 3650 | 87 | 37100 |  | 2 |  |
| NCCCCCC(NC(=O)OCc1ccccc1)P(=O)(Oc1ccccc1)Oc1ccccc1 (centres undefined) | 23 | 1.1 | 21 |  | 0.7 |  |
| C[C@H](NC(=O)OCc1ccccc1)C(=O)N[C@H](C)C(=O)N[C@@H](C)C(=O)NC(c1ccc(C(N)N)cc1)P(=O)(Oc1ccccc1)Oc1ccccc1 (some centres undefined) | 730 | 7 | 1780 |  | 2 | 590 |
| C[C@H](NC(=O)[C@@H](C)NC(=O)CCC(=O)O)C(=O)NC(c1ccc(C(=N)N)cc1)P(=O)(Oc1ccccc1)Oc1ccccc1 (some centres undefined) | 260 | 0.3 | 640 |  | 0.7 |  |
| N=C(N)c1ccc(C(NC(=O)CCC(=O)O)P(=O)(Oc2ccccc2)Oc2ccccc2)cc1 (centres undefined) | 857 | 0.3 | 45 |  | 0.2 |  |
| C[C@H](NC(=O)[C@@H](C)NC(=O)OCc1ccccc1)C(=O)NC(c1ccc(C(=N)N)cc1)P(=O)(Oc1ccccc1)Oc1ccccc1 (some centres undefined) | 820 | 5 | 3620 |  | 2 | 480 |
